Results reported in ChEMBL document CHEMBL2434879, “Small molecular inhibitors of miR-1 identified from photocycloadducts of acetylenes with 2-methoxy-1,4-naphthalenequinone” (Bioorg Med Chem, 2013).
Active and inactive are the calls of the source. No cut-off for these calls is given here.

How the values were obtained:
Assay type in all cases: cell-based
Nucleic Acid [1] = assay: Inhibition of microRNA miR-214 (unknown origin) transfected in human A549 cells at 10 uM after 48 hrs by luciferase reporter gene assay relative to DMSO-treated control
How it was run: (§1)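 Cells transfected with the matching miRNA luciferase reporter ([…] for miR-150; A549 for miR-25 or miR-214), with β-gal as internal reference. Treated with 10 µM compound in high-glucose DMEM with 2% FBS (DMSO final 1:1000) for 48 h at 37 °C, 5% CO2. Luciferase signal was normalized to the DMSO control. Triplicates, mean ± SE (n = 3).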

Nucleic Acid [2] = assay: Inhibition of microRNA miR-25 (unknown origin) transfected in human A549 cells at 10 uM after 48 hrs by luciferase reporter gene assay relative to DMSO-treated control; how it was run: as §1
Nucleic Acid [3] = assay: Inhibition of microRNA miR-150 (unknown origin) transfected in mouse […] cells at 10 uM after 48 hrs by luciferase reporter gene assay relative to DMSO-treated control; how it was run: as §1
Nucleic Acid [4] = assay: Inhibition of microRNA miR-1 (unknown origin) transfected in mouse C2C12 cells at 10 uM after 48 hrs by luciferase reporter gene assay relative to DMSO-treated control
How it was run: (§2)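 C2C12 co-transfected at 70% confluence with miR-1 luciferase reporter (0.25 µg) plus β-galactosidase plasmid (0.25 µg, transfection control) via lipofectamine 2000. After 6 h the medium was switched to DMEM with 2% horse serum to induce differentiation, and compound was added (DMSO final 1:1000). Cells were incubated 48 h at 37 °C, 5% CO2, then luciferase read and normalized to DMSO. Triplicates, mean ± SE (n = 3).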

Nucleic Acid [5] = assay: Inhibition of microRNA miR-1 (unknown origin) transfected in mouse C2C12 cells at 5 uM after 48 hrs by luciferase reporter gene assay relative to DMSO-treated control; how it was run: as §2
Nucleic Acid [6] = assay: Reduction in cytoplasmic level of microRNA miR-21 (unknown origin) transfected in human HeLa cells at 10 uM after 48 hrs by quantitative RT-PCR method relative to DMSO-treated control
How it was run: (§3)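 Total RNA (TRIZOL) taken after 48 h compound or DMSO treatment from differentiated C2C12 (miR-1), HeLa (miR-21), A549 (miR-25, miR-214), MCF-7 (miR-9) and […] (miR-150). 2 µg RNA per RT with miRNA-specific primers (16 °C 30 min, 42 °C 30 min, 85 °C 5 min). TaqMan qPCR: 95 °C 10 min, then 40 cycles of 95 °C 15 s and 60 °C 1 min. Comparative Ct method, normalized to DMSO; triplicates, mean ± SE (n = 3).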

Nucleic Acid [7] = assay: Inhibition of microRNA miR-9 (unknown origin) transfected in human MCF7 cells at 10 uM after 48 hrs by luciferase reporter gene assay relative to DMSO-treated control
How it was run: (§4)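 Reporter cells for miR-21 (HeLa) or miR-9 (MCF-7) given 10 µM compound for 48 h. Luciferase signal normalized to DMSO control. Triplicates, mean ± SE (n = 3).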

Nucleic Acid [8] = assay: Reduction in cytoplasmic level of microRNA miR-1 (unknown origin) transfected in mouse C2C12 cells at 10 uM after 48 hrs by quantitative RT-PCR method relative to DMSO-treated control; how it was run: as §3
Nucleic Acid [9] = assay: Reduction in cytoplasmic level of microRNA miR-25 (unknown origin) transfected in human A549 cells at 10 uM after 48 hrs by quantitative RT-PCR method relative to DMSO-treated control; how it was run: as §3
Nucleic Acid [10] = assay: Reduction in cytoplasmic level of microRNA miR-9 (unknown origin) transfected in human MCF7 cells at 10 uM after 48 hrs by quantitative RT-PCR method relative to DMSO-treated control; how it was run: as §3
Nucleic Acid [11] = assay: Inhibition of microRNA miR-21 (unknown origin) transfected in human HeLa cells at 10 uM after 48 hrs by luciferase reporter gene assay relative to DMSO-treated control; how it was run: as §4
Nucleic Acid [12] = assay: Inhibition of microRNA miR-1 (unknown origin) transfected in mouse C2C12 cells after 48 hrs by luciferase reporter gene assay relative to DMSO-treated control; how it was run: as §2
Nucleic Acid [13] = assay: Reduction in cytoplasmic level of microRNA miR-214 (unknown origin) transfected in human A549 cells at 10 uM after 48 hrs by quantitative RT-PCR method relative to DMSO-treated control; how it was run: as §3
Nucleic Acid [14] = assay: Reduction in cytoplasmic level of microRNA miR-150 (unknown origin) transfected in mouse […] cells at 10 uM after 48 hrs by quantitative RT-PCR method relative to DMSO-treated control; how it was run: as §3

## COC12C(=O)c3ccccc3C(=O)C1C(C1CC1)=C2c1cccnc1 (centres undefined)
Nucleic Acid [1]
  fold change (FC): 0.91
Nucleic Acid [2]
  fold change (FC): 0.97
Nucleic Acid [3]
  fold change (FC): 1.04
Nucleic Acid [4]
  fold change (FC): 0.93

## COC12C(=O)c3ccccc3C(=O)C1C(C1CC1)=C2c1ccc(O)c2ncccc12 (centres undefined)
Nucleic Acid [5]
  inhibition: Active

## COC12C(=O)c3ccccc3C(=O)C1C(C1CC1)=C2c1ccccn1 (centres undefined)
Nucleic Acid [1]
  fold change (FC): 0.82
Nucleic Acid [2]
  fold change (FC): 0.92
Nucleic Acid [3]
  fold change (FC): 1.2
Nucleic Acid [4]
  fold change (FC): 1.55

## COC12C=C(c3ccc(OC(C)=O)c4ncccc34)C1C(=O)c1ccccc1C2=O (centres undefined)
Nucleic Acid [5]
  inhibition: inactive

## COc1ccc(C2=C(c3ccccc3)C3C(=O)c4ccccc4C(=O)C23OC)c2cccnc12 (centres undefined)
Nucleic Acid [5]
  inhibition: Active

## COC12C(=O)c3ccccc3C(=O)C1C(c1ccccc1)=C2c1ccccc1 (centres undefined)
Nucleic Acid [1]
  fold change (FC): 0.58
Nucleic Acid [2]
  fold change (FC): 0.63
Nucleic Acid [3]
  fold change (FC): 0.91
Nucleic Acid [4]
  fold change (FC): 0.45

## COC12C(=O)c3ccccc3C(=O)C1C(c1ccc(O)c3ncccc13)=C2[Si](C)(C)C (centres undefined)
Nucleic Acid [5]
  inhibition: Active

## COC12C(=O)c3ccccc3C(=O)C1C(c1ccccn1)=C2c1ccccc1 (centres undefined)
Nucleic Acid [1]
  fold change (FC): 0.95
Nucleic Acid [2]
  fold change (FC): 0.95
Nucleic Acid [3]
  fold change (FC): 1.16
Nucleic Acid [4]
  fold change (FC): 0.9

## COC12C(=O)c3ccccc3C(=O)C1C(c1ccccc1)=C2c1ccc(O)c2ncccc12 (centres undefined)
Nucleic Acid [5]
  inhibition: Active

## COC12C(=O)c3ccccc3C(=O)C1C(c1ccccc1)=C2c1ccc(OC(=O)OC(C)(C)C)c2ncccc12 (centres undefined)
Nucleic Acid [1]
  fold change (FC): 1.01
Nucleic Acid [6]
  Activity: inactive
Nucleic Acid [7]
  inhibition: inactive
Nucleic Acid [8]
  fold change (FC): 4
Nucleic Acid [9]
  Activity: inactive
Nucleic Acid [2]
  fold change (FC): 0.95
Nucleic Acid [10]
  Activity: inactive
Nucleic Acid [11]
  inhibition: inactive
Nucleic Acid [3]
  fold change (FC): 1.35
Nucleic Acid [12]
  inhibition: Dose-dependent effect
Nucleic Acid [13]
  Activity: inactive
Nucleic Acid [4]
  fold change (FC): 7.11
Nucleic Acid [14]
  Activity: inactive

## COC12C(=O)c3ccccc3C(=O)C1C(c1ccc(OC(C)=O)c3ncccc13)=C2[Si](C)(C)C (centres undefined)
Nucleic Acid [5]
  inhibition: inactive

## COC12C(=O)c3ccccc3C(=O)C1C(c1cnccn1)=C2c1ccccc1 (centres undefined)
Nucleic Acid [1]
  fold change (FC): 0.93
Nucleic Acid [2]
  fold change (FC): 1.01
Nucleic Acid [3]
  fold change (FC): 1.32
Nucleic Acid [4]
  fold change (FC): 1.12

## COC12C(=O)c3ccccc3C(=O)C1C(c1ccccc1)=C2c1ccc(OC(C)=O)c2ncccc12 (centres undefined)
Nucleic Acid [5]
  inhibition: inactive

## COC12C(=O)c3ccccc3C(=O)C1C(C1CC1)=C2c1cnc2ccccc2c1 (centres undefined)
Nucleic Acid [1]
  fold change (FC): 0.93
Nucleic Acid [2]
  fold change (FC): 1
Nucleic Acid [3]
  fold change (FC): 0.83
Nucleic Acid [4]
  fold change (FC): 1.36

## COC12C(=O)c3ccccc3C(=O)C1C(C1CC1)=C2c1ccc(OC(C)=O)c2ncccc12 (centres undefined)
Nucleic Acid [5]
  inhibition: inactive

## COc1ccc(C2=CC3(OC)C(=O)c4ccccc4C(=O)C23)c2cccnc12 (centres undefined)
Nucleic Acid [5]
  inhibition: inactive

## COC12C(=O)c3ccccc3C(=O)C1C(c1ccc(OC(=O)OC(C)(C)C)c3ncccc13)=C2[Si](C)(C)C (centres undefined)
Nucleic Acid [5]
  inhibition: inactive

## COC12C(=O)c3ccccc3C(=O)C1C(C1CC1)=C2c1ccc(OC(=O)OC(C)(C)C)c2ncccc12 (centres undefined)
Nucleic Acid [5]
  inhibition: inactive

## COC12C=C(c3ccc(O)c4ncccc34)C1C(=O)c1ccccc1C2=O (centres undefined)
Nucleic Acid [5]
  inhibition: inactive

## COc1ccc(C2=C(C3CC3)C3C(=O)c4ccccc4C(=O)C23OC)c2cccnc12 (centres undefined)
Nucleic Acid [5]
  inhibition: Active

## COC12C=C(c3ccc(OC(=O)OC(C)(C)C)c4ncccc34)C1C(=O)c1ccccc1C2=O (centres undefined)
Nucleic Acid [5]
  inhibition: inactive

## COc1ccc(C2=C([Si](C)(C)C)C3(OC)C(=O)c4ccccc4C(=O)C23)c2cccnc12 (centres undefined)
Nucleic Acid [5]
  inhibition: Active

## COC12C(=O)c3ccccc3C(=O)C1C(C1CC1)=C2c1cncnc1 (centres undefined)
Nucleic Acid [1]
  fold change (FC): 1.28
Nucleic Acid [2]
  fold change (FC): 1.16
Nucleic Acid [3]
  fold change (FC): 1.02
Nucleic Acid [4]
  fold change (FC): 2.06

## COC12C(=O)c3ccccc3C(=O)C1C(C1CC1)=C2c1cnccn1 (centres undefined)
Nucleic Acid [1]
  fold change (FC): 0.74
Nucleic Acid [2]
  fold change (FC): 0.83
Nucleic Acid [3]
  fold change (FC): 1.63
Nucleic Acid [4]
  fold change (FC): 0.84

## COC12C(=O)c3ccccc3C(=O)C1C(C1CC1)=C2c1cncc2ccccc12 (centres undefined)
Nucleic Acid [1]
  fold change (FC): 1.1
Nucleic Acid [2]
  fold change (FC): 1.16
Nucleic Acid [3]
  fold change (FC): 1.75
Nucleic Acid [4]
  fold change (FC): 0.87
